Measurements published in ChEMBL document CHEMBL1145427, “Quick assembly of 1,4-diphenyltriazoles as probes targeting beta-amyloid aggregates in Alzheimer's disease” (J Med Chem, 2007).
Each block holds one compound with its values, some of them ahead of it.

Assays:
[1] = Displacement of [125I]IMPY from beta amyloid protein plaques in Alzheimer's disease patient brain; parameters: species or system Homo sapiens
In short: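 Competition binding to pooled gray-matter homogenates from four AD brains (approximately 100 mg wet tissue/mL in PBS pH 7.4; 20–50 μg per tube). [125I]2 at 0.04–0.06 nM; inhibitors 10^-5–10^-10 M in PBS with 0.1% BSA; final volume 1 mL. Nonspecific binding with 600 nM 2. Incubated 37 °C, 2 h; GF/B filtration, gamma counting. Ki from nonlinear regression.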

Zone of skin [2] = test: Biodistribution in ICR mouse skin at 5 to 10 uCi, iv after 1 hr; format: ADME, organism-based; conditions: in vivo
In short: (§1)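 Male ICR mice (22–25 g) under isoflurane anesthesia; [125I] or [18F] tracer (5–10 μCi) in 0.15 mL of 0.1% bovine serum albumin solution injected into the tail vein. Groups of n = 3 per time point, killed by cervical dislocation. Organs removed, weighed and gamma-counted against diluted aliquots of injected dose, giving % dose/organ and % ID/g. Total blood activity assumed as 7% of body weight.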

Spleen [3] = test: Biodistribution in ICR mouse spleen at 5 to 10 uCi, iv after 30 mins; format: ADME, organism-based; conditions: in vivo, 0.5 h; in short: as §1
Heart [4] = test: Biodistribution in ICR mouse heart at 5 to 10 uCi, iv after 1 hr; format: ADME, organism-based; conditions: in vivo; in short: as §1
Blood [5] = test: Biodistribution in ICR mouse blood at 5 to 10 uCi, iv after 2 hrs; format: ADME, organism-based; conditions: in vivo; in short: as §1
[6] = Partition coefficient, log P of the compound; format: physicochemical; conditions: octanol/water
In short: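 [125I] or [18F] tracer mixed with 3 g each of 1-octanol and 0.1 M phosphate buffer pH 7.4. Vortexed 3 min at room temperature, then centrifuged 5 min. Two 0.5 g samples from each layer counted; PC is the ratio of cpm/g in octanol to cpm/g in buffer. The octanol layer was repartitioned until values were consistent.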

Heart [7] = test: Biodistribution in ICR mouse heart at 5 to 10 uCi, iv after 2 mins; format: ADME, organism-based; conditions: in vivo; in short: as §1
Kidney [8] = test: Biodistribution in ICR mouse kidney at 5 to 10 uCi, iv after 2 hrs; format: ADME, organism-based; conditions: in vivo; in short: as §1
Kidney [9] = test: Biodistribution in ICR mouse kidney at 5 to 10 uCi, iv after 2 mins; format: ADME, organism-based; conditions: in vivo; in short: as §1
Brain [10] = test: Biodistribution in ICR mouse brain at 5 to 10 uCi, iv after 1 hr; format: ADME, organism-based; conditions: in vivo; in short: as §1
Lung [11] = test: Biodistribution in ICR mouse lung at 5 to 10 uCi, iv after 1 hr; format: ADME, organism-based; conditions: in vivo; in short: as §1
Thyroid gland [12] = test: Biodistribution in ICR mouse thyroid at 5 to 10 uCi, iv after 2 mins; format: ADME, organism-based; conditions: in vivo; in short: as §1
Heart [13] = test: Biodistribution in ICR mouse heart at 5 to 10 uCi, iv after 30 mins; format: ADME, organism-based; conditions: in vivo, 0.5 h; in short: as §1
Lung [14] = test: Biodistribution in ICR mouse lung at 5 to 10 uCi, iv after 2 hrs; format: ADME, organism-based; conditions: in vivo; in short: as §1
Brain [15] = test: Biodistribution in ICR mouse brain at 5 to 10 uCi, iv after 2 mins; format: ADME, organism-based; conditions: in vivo; in short: as §1
Thyroid gland [16] = test: Biodistribution in ICR mouse thyroid at 5 to 10 uCi, iv after 2 hrs; format: ADME, organism-based; conditions: in vivo; in short: as §1
Brain [17] = test: Biodistribution in ICR mouse brain at 5 to 10 uCi, iv after 30 mins; format: ADME, organism-based; conditions: in vivo, 0.5 h; in short: as §1
Brain [18] = test: Biodistribution in ICR mouse brain at 5 to 10 uCi, iv after 2 hrs; format: ADME, organism-based; conditions: in vivo; in short: as §1
Muscle tissue [19] = test: Biodistribution in ICR mouse muscle at 5 to 10 uCi, iv after 30 mins; format: ADME, organism-based; conditions: in vivo, 0.5 h; in short: as §1
Kidney [20] = test: Biodistribution in ICR mouse kidney at 5 to 10 uCi, iv after 1 hr; format: ADME, organism-based; conditions: in vivo; in short: as §1
Heart [21] = test: Biodistribution in ICR mouse heart at 5 to 10 uCi, iv after 2 hrs; format: ADME, organism-based; conditions: in vivo; in short: as §1
Lung [22] = test: Biodistribution in ICR mouse lung at 5 to 10 uCi, iv after 2 mins; format: ADME, organism-based; conditions: in vivo; in short: as §1
Thyroid gland [23] = test: Biodistribution in ICR mouse thyroid at 5 to 10 uCi, iv after 1 hr; format: ADME, organism-based; conditions: in vivo; in short: as §1
Blood [24] = test: Biodistribution in ICR mouse blood at 5 to 10 uCi, iv after 30 mins; format: ADME, organism-based; conditions: in vivo, 0.5 h; in short: as §1
Zone of skin [25] = test: Biodistribution in ICR mouse skin at 5 to 10 uCi, iv after 30 mins; format: ADME, organism-based; conditions: in vivo, 0.5 h; in short: as §1
Liver [26] = test: Biodistribution in ICR mouse liver at 5 to 10 uCi, iv after 2 hrs; format: ADME, organism-based; conditions: in vivo; in short: as §1
Thyroid gland [27] = test: Biodistribution in ICR mouse thyroid at 5 to 10 uCi, iv after 30 mins; format: ADME, organism-based; conditions: in vivo, 0.5 h; in short: as §1
Spleen [28] = test: Biodistribution in ICR mouse spleen at 5 to 10 uCi, iv after 2 mins; format: ADME, organism-based; conditions: in vivo; in short: as §1
Liver [29] = test: Biodistribution in ICR mouse liver at 5 to 10 uCi, iv after 2 mins; format: ADME, organism-based; conditions: in vivo; in short: as §1
Blood [30] = test: Biodistribution in ICR mouse blood at 5 to 10 uCi, iv after 2 mins; format: ADME, organism-based; conditions: in vivo; in short: as §1
Muscle tissue [31] = test: Biodistribution in ICR mouse muscle at 5 to 10 uCi, iv after 2 hrs; format: ADME, organism-based; conditions: in vivo; in short: as §1
Spleen [32] = test: Biodistribution in ICR mouse spleen at 5 to 10 uCi, iv after 2 hrs; format: ADME, organism-based; conditions: in vivo; in short: as §1
Zone of skin [33] = test: Biodistribution in ICR mouse skin at 5 to 10 uCi, iv after 2 mins; format: ADME, organism-based; conditions: in vivo; in short: as §1
Kidney [34] = test: Biodistribution in ICR mouse kidney at 5 to 10 uCi, iv after 30 mins; format: ADME, organism-based; conditions: in vivo, 0.5 h; in short: as §1
Zone of skin [35] = test: Biodistribution in ICR mouse skin at 5 to 10 uCi, iv after 2 hrs; format: ADME, organism-based; conditions: in vivo; in short: as §1
Liver [36] = test: Biodistribution in ICR mouse liver at 5 to 10 uCi, iv after 1 hr; format: ADME, organism-based; conditions: in vivo; in short: as §1
Liver [37] = test: Biodistribution in ICR mouse liver at 5 to 10 uCi, iv after 30 mins; format: ADME, organism-based; conditions: in vivo, 0.5 h; in short: as §1
Muscle tissue [38] = test: Biodistribution in ICR mouse muscle at 5 to 10 uCi, iv after 1 hr; format: ADME, organism-based; conditions: in vivo; in short: as §1
Spleen [39] = test: Biodistribution in ICR mouse spleen at 5 to 10 uCi, iv after 1 hr; format: ADME, organism-based; conditions: in vivo; in short: as §1
Muscle tissue [40] = test: Biodistribution in ICR mouse muscle at 5 to 10 uCi, iv after 2 mins; format: ADME, organism-based; conditions: in vivo; in short: as §1
Blood [41] = test: Biodistribution in ICR mouse blood at 5 to 10 uCi, iv after 1 hr; format: ADME, organism-based; conditions: in vivo; in short: as §1
Lung [42] = test: Biodistribution in ICR mouse lung at 5 to 10 uCi, iv after 30 mins; format: ADME, organism-based; conditions: in vivo, 0.5 h; in short: as §1

SMILES: CNc1ccc(-c2cn(-c3ccc(I)cc3)nn2)cc1
Ki [1]: 4 nM

SMILES: CN(C)c1ccc(-c2cn(-c3ccc(I)cc3)nn2)cc1
Ki [1]: 8 nM

SMILES: CN(C)c1ccc(-c2cn(-c3ccc(OCCF)cc3)nn2)cc1
Ki [1]: 5 nM

SMILES: CNc1ccc(-c2cn(-c3ccc([125I])cc3)nn2)cc1
Drug uptake (Zone of skin [2]): 1.81 % ID/g
Drug uptake (Spleen [3]): 1.8 % ID/g
Drug uptake (Heart [4]): 1.1 % ID/g
Drug uptake (Blood [5]): 2.06 % ID/g
logP [6]: 3
Drug uptake (Heart [7]): 7.45 % ID/g
Drug uptake (Kidney [8]): 2.91 % ID/g
Drug uptake (Kidney [9]): 13.4 % ID/g
Drug uptake (Brain [10]): 0.7 % ID/g
Drug uptake (Lung [11]): 2.82 % ID/g
Drug uptake (Thyroid gland [12]): 4.38 % ID/g
Drug uptake (Heart [13]): 1.79 % ID/g
Drug uptake (Lung [14]): 2.83 % ID/g
Drug uptake (Brain [15]): 9.4 % ID/g
Drug uptake (Thyroid gland [16]): 62.1 % ID/g
Drug uptake (Brain [17]): 1.66 % ID/g
Drug uptake (Brain [18]): 0.43 % ID/g
Drug uptake (Muscle tissue [19]): 1.07 % ID/g
Drug uptake (Kidney [20]): 3.71 % ID/g
Drug uptake (Heart [21]): 0.89 % ID/g
Drug uptake (Lung [22]): 16 % ID/g
Drug uptake (Thyroid gland [23]): 54.2 % ID/g
Drug uptake (Blood [24]): 3.04 % ID/g
Drug uptake (Zone of skin [25]): 2.34 % ID/g
Drug uptake (Liver [26]): 6 % ID/g
Drug uptake (Thyroid gland [27]): 11.5 % ID/g
Drug uptake (Spleen [28]): 4.9 % ID/g
Drug uptake (Liver [29]): 20.7 % ID/g
Drug uptake (Blood [30]): 4.45 % ID/g
Drug uptake (Muscle tissue [31]): 0.47 % ID/g
Drug uptake (Spleen [32]): 1.16 % ID/g
Drug uptake (Zone of skin [33]): 1.05 % ID/g
Drug uptake (Kidney [34]): 6.43 % ID/g
Drug uptake (Zone of skin [35]): 1.6 % ID/g
Drug uptake (Liver [36]): 6.46 % ID/g
Drug uptake (Liver [37]): 11.1 % ID/g
Drug uptake (Muscle tissue [38]): 0.56 % ID/g
Drug uptake (Spleen [39]): 1.24 % ID/g
Drug uptake (Muscle tissue [40]): 0.83 % ID/g
Drug uptake (Blood [41]): 2.04 % ID/g
Drug uptake (Lung [42]): 4.86 % ID/g

Second part, the compound after the results:

Ki [1]: 75 nM
SMILES: CN(C)c1ccc(-c2cn(-c3ccc(OCCCO)cc3)nn2)cc1

Ki [1]: 6.2 nM
SMILES: CN(C)c1ccc(-c2cn(-c3ccc(OCCCF)cc3)nn2)cc1
